In ChEMBL document CHEMBL3232837, “Synthesis and evaluation of new Hsp90 inhibitors based on a 1,4,5-trisubstituted 1,2,3-triazole scaffold” (J Med Chem, 2014) one finds IC50 and inhibition data, which are given here for 31 compounds.

For assay [1], the target named is Heat shock protein HSP 90-alpha (Homo sapiens, UniProt P07900). Put plainly: Displacement of GM-FITC from full-length recombinant human Hsp90-alpha after 4 hrs by fluorescence polarization assay. A general note: In fluorescence polarisation assays a small probe gives low polarisation when free and higher when bound to something large.
A further assay concerns NCI-H460. Put plainly: Cytotoxicity against human NCI-H460 cells assessed as growth inhibition after 72 hrs by SRB assay. It is filed as functional, cell-based. The settings on record: NCI-H460, 72 h. In a few lines:
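NCI-H460 cells grown in RPMI-1640 with 10% heat-inactivated FBS, seeded at about 10% confluence and allowed 24 h recovery. Exposed to graded drug concentrations or solvent for 72 h. Surviving fraction measured by sulforhodamine B. IC50 is the concentration giving a 50% drop in cell number vs vehicle, from dose-response curve fitting; mean of n=4 with SD.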
In general terms: In SRB staining, fixed cells bind dye roughly in proportion to their protein.

Assay [2] addresses Heat shock protein HSP 90-beta (Homo sapiens) (UniProt P08238). As to the kind of experiment: Inhibition of HSP90 in human A431 cells overexpressing EGFR assessed as downregulation of EGFR protein expression after 24 hrs by Western blot analysis. It is filed as cell-based. The conditions noted are these: A-431. In a few lines:
(§1)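 A431 cells treated 24 h after seeding for 24 h over a concentration range; 17-DMAG 0.2 µM as reference. Cells lysed in RIPA buffer with protease and phosphatase inhibitors, protein measured by Bradford. Equal protein run on SDS-PAGE and blotted to nitrocellulose, then probed for EGFR, Cdk4, Akt, Hsp70 and actin. ECL detection; densitometry normalized to β-actin. Run at least twice.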
A general note: In western blotting, separated proteins are transferred to a membrane and probed.

For assay [3] the target is unchanged. Put plainly: Inhibition of HSP90 in human A431 cells overexpressing EGFR assessed as downregulation of CDK4 protein expression after 24 hrs by Western blot analysis. The settings on record: A-431. It counts as cell-based. In a few lines:
as §1

The target is the same in assay [4]. Put plainly: Inhibition of HSP90 in human A431 cells overexpressing EGFR assessed as downregulation of AKT protein expression after 24 hrs by Western blot analysis. The conditions noted are these: A-431. It counts as cell-based. In a few lines: as §1
Assay [5] has the same target. Put plainly: Inhibition of HSP90 in human A431 cells overexpressing EGFR assessed as induction of HSP70 protein expression after 24 hrs by Western blot analysis. It is filed as cell-based. The settings on record: A-431. In a few lines: as §1

A value given as a limit tells only on which side of the number the result lay.

Sequence of Heat shock protein HSP 90-beta (Homo sapiens) (P08238 whole entry): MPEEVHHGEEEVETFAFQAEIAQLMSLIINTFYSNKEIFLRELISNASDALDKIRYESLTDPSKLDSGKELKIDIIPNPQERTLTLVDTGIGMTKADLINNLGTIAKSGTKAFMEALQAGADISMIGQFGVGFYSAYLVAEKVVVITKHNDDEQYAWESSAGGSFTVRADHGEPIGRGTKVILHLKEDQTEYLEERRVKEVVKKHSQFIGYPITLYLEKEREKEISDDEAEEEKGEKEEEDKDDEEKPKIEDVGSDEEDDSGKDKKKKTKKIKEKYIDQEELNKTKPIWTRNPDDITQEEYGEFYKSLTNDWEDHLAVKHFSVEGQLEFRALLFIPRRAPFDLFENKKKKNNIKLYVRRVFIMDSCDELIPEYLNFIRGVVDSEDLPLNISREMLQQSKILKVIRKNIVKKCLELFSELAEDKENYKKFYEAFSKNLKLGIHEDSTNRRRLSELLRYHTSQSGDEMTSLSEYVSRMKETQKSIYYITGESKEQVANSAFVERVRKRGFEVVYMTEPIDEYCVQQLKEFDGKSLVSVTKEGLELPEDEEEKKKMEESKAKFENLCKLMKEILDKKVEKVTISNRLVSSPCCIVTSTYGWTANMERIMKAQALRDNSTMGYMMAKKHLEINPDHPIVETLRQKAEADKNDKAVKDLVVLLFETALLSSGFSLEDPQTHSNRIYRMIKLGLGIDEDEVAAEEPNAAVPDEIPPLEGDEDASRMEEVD

The IC50 is the concentration that gives 50% inhibition. Take `CC(C)c1cc(-n2nncc2-c2ccc(CN3CCN(Cc4ccccc4)CC3)cc2)c(O)cc1O`: the figures for the IC50 (in assay [1]; with NCI-H460) were 27 nM and 180 nM, respectively.

As to `CCNC(=O)c1nnn(-c2cc(C(C)C)c(O)cc2O)c1-c1ccc(CNCCCN(CC)CC)cc1`, the half-maximal inhibitory concentration (IC50) in assay [1] is 12 nM; in the assay on NCI-H460, 412 nM.

Take `CCNC(=O)c1nnn(-c2cc(C(C)C)c(O)cc2O)c1-c1ccc(CN2CCN(C)CC2)cc1`: the figures for the IC50 (in assay [1]; in the assay on NCI-H460) were less than 5 nM and 47 nM, respectively.

Turning to `CC(C)c1cc(-n2nnc(C(=O)N3CCOCC3)c2-c2ccc(CN3CCOCC3)cc2)c(O)cc1O`, the concentration for half-maximal inhibition (IC50) is 270 nM in assay [1] and more than 1000 nM in the assay on NCI-H460.

For `CCNC(=O)c1nnn(-c2cc(C(C)C)c(O)cc2O)c1-c1ccc(CN2CCNCC2)cc1`, the IC50 was less than 5 nM in assay [1] and 250 nM with NCI-H460.

In the case of `CCNC(=O)c1nnn(-c2cc(C(C)C)c(O)cc2O)c1-c1ccc(CNC2CCCCC2)cc1`, the values for the IC50 (in assay [1]; in the assay with NCI-H460) were 6.8 nM and 15 nM, respectively.

Consider `CCNC(=O)c1nnn(-c2cc(C(C)C)c(O)cc2O)c1-c1ccc(CN2CCCCC2)cc1`, for which the 50% inhibitory concentration (IC50) in assay [1] was 21 nM; with NCI-H460, 6 nM. Moreover, the inhibition entry in assay [2], in assay [3], in assay [4] and in assay [5] was “Dose-dependent effect” throughout.

In the case of `CCNC(=O)c1nnn(-c2cc(C(C)C)c(O)cc2O)c1-c1ccc(CN(CC)CCO)cc1`, the half-inhibitory concentration (IC50) was less than 5 nM in assay [1] and 56 nM in the assay with NCI-H460.

`CC(C)c1cc(-n2nnc(C(=O)NC3CCCCC3)c2-c2ccc(CN3CCOCC3)cc2)c(O)cc1O`: the values for the IC50 (in assay [1]; with NCI-H460) were 95 nM and 46 nM, respectively.

Turning to `CCCCCCCNC(=O)c1nnn(-c2cc(C(C)C)c(O)cc2O)c1-c1ccc(CN2CCOCC2)cc1`, the IC50 in assay [1] was found to be 33 nM; in the assay on NCI-H460 it was 45 nM.

In the case of `CCNC(=O)c1nnn(-c2cc(C(C)C)c(O)cc2O)c1-c1ccc(Cn2ccnc2)cc1`, the concentration for half-maximal inhibition (IC50) in assay [1] was 23 nM; in the assay on NCI-H460 it was 28 nM.

Turning to `CC(C)c1cc(-n2cc(-c3ccc(CN4CCN(Cc5ccccc5)CC4)cc3)nn2)c(O)cc1O`, the concentration for half-maximal inhibition (IC50) was 295 nM in assay [1] and more than 1000 nM with NCI-H460.

`CC(C)c1cc(-n2nncc2-c2ccc(CN3CCCC(O)C3)cc2)c(O)cc1O` (stereo unspecified): the half-inhibitory concentration (IC50) worked out at 37 nM in assay [1] and 45 nM in the assay with NCI-H460.

On to `CCNC(=O)c1nnn(-c2cc(C(C)C)c(OC(C)=O)cc2OC(C)=O)c1-c1ccc(CN2CCOCC2)cc1`, for which the IC50 in assay [1] was more than 1000 nM; with NCI-H460, 6.5 nM. The inhibition entry in assay [2], in assay [3], in assay [4] and in assay [5] was “Dose-dependent effect” each time.

For `CC(C)c1cc(-n2nncc2-c2ccc(CN3CCN(c4ccccc4)CC3)cc2)c(O)cc1O`, the IC50 in assay [1] stood at 36 nM; in the assay with NCI-H460 it was 520 nM.

With `CC(C)c1cc(-n2nnc(C(=O)NC3CCCC3)c2-c2ccc(CN3CCOCC3)cc2)c(O)cc1O`, the 50% inhibitory concentration (IC50) was 27 nM in assay [1] and 14 nM in the assay on NCI-H460. For the same compound, the inhibition result in assay [2], in assay [3], in assay [4] and in assay [5] was “Dose-dependent effect” each time.

For `CC(C)c1cc(-n2nnc(C(=O)N[C@H](C(=O)O)C(C)C)c2-c2ccc(CN3CCOCC3)cc2)c(O)cc1O`, the results for the IC50 (in assay [1]; in the assay on NCI-H460) were 181 nM and more than 1000 nM, respectively.

In the case of `CCNC(=O)c1nnn(-c2cc(C(C)C)c(O)cc2O)c1-c1ccc(CN2CCC[C@H](O)C2)cc1`, the values for the IC50 (in assay [1]; in the assay on NCI-H460) were 23 nM and 70 nM, respectively.

For the compound `CCNC(=O)c1nnn(-c2cc(C(C)C)c(O)cc2O)c1-c1ccc(CN2CCCCC2CCO)cc1` (stereo unspecified), the concentration for half-maximal inhibition (IC50) in assay [1] stood at 10 nM; with NCI-H460, 110 nM.

Take `CCNC(=O)c1nnn(-c2cc(C(C)C)c(O)cc2O)c1-c1ccc(CN2CCC(N(C)C)CC2)cc1`: the values for the 50% inhibitory concentration (IC50) (in assay [1]; in the assay on NCI-H460) were less than 5 nM and 120 nM, respectively.

As for `CCNC(=O)c1nnn(-c2cc(C(C)C)c(O)cc2O)c1-c1ccc(CNCCN(CC)CC)cc1`, the 50% inhibitory concentration (IC50) in assay [1] turned out to be 15 nM; in the assay on NCI-H460, 200 nM.

On to `CCNC(=O)c1nnn(-c2cc(C(C)C)c(O)cc2O)c1-c1ccc(CN2CC[C@H](N(C)C)C2)cc1`, for which the IC50 was 13 nM in assay [1] and 85 nM in the assay on NCI-H460.

Take `CCNC(=O)c1nnn(-c2cc(C(C)C)c(O)cc2O)c1-c1ccc(CN2CCCC2)cc1`: the figures for the IC50 (in assay [1]; in the assay with NCI-H460) were less than 5 nM and 3 nM, respectively.

With `CC(C)c1cc(-n2nnc(C(=O)NCCCl)c2-c2ccc(CN3CCOCC3)cc2)c(O)cc1O`, the half-maximal inhibitory concentration (IC50) was 17 nM in assay [1] and 4.3 nM with NCI-H460.

Regarding `CCNC(=O)c1nnn(-c2cc(C(C)C)c(O)cc2O)c1-c1ccc(CN(CC)CC)cc1`, the IC50 came out at 25 nM in assay [1] and 11 nM in the assay on NCI-H460. Also, the inhibition result in assay [2], in assay [3], in assay [4] and in assay [5] was “Dose-dependent effect” throughout.

For the compound `CCNC(=O)c1nnn(-c2cc(C(C)C)c(O)cc2O)c1-c1ccc(CN2CCC[C@@H](O)C2)cc1`, the IC50 in assay [1] stood at 30 nM; in the assay with NCI-H460 it was 52 nM.

As for `CCNC(=O)c1nnn(-c2cc(C(C)C)c(O)cc2O)c1-c1ccc(CNC2CCN(C)CC2)cc1`, the half-inhibitory concentration (IC50) in assay [1] is 32 nM; in the assay on NCI-H460, more than 1000 nM.

In the case of `CCNC(=O)c1nnn(-c2cc(C(C)C)c(O)cc2O)c1-c1ccc(CNCC2CCCCC2)cc1`, the IC50 in assay [1] was less than 5 nM; with NCI-H460, 2.1 nM. The inhibition entry in assay [2], in assay [3], in assay [4] and in assay [5] was “Dose-dependent effect” in each case.

As for `CC(C)c1cc(-n2cc(-c3ccc(CN4CCN(c5ccccc5)CC4)cc3)nn2)c(O)cc1O`, the IC50 was 320 nM in assay [1] and more than 1000 nM in the assay on NCI-H460.

For `CC(C)c1cc(-n2nncc2-c2ccc(CN3CCOCC3)cc2)c(O)cc1O`, the figures for the half-maximal inhibitory concentration (IC50) (in assay [1]; in the assay with NCI-H460) were 35 nM and 150 nM, respectively.

For the compound `CCNC(=O)c1nnn(-c2cc(C(C)C)c(O)cc2O)c1-c1ccc(CNCCN2CCOCC2)cc1`, the 50% inhibitory concentration (IC50) is 14.8 nM in assay [1] and 140 nM in the assay with NCI-H460. For the same compound, the inhibition result in assay [2], in assay [3], in assay [4] and in assay [5] was “Dose-dependent effect” each time.
